Assay results taken from ChEMBL document CHEMBL5390255, “Expanding the squaramide library as mycobacterial ATP synthase inhibitors: Innovative synthetic pathway and biological evaluation” (Bioorg Med Chem, 2023).
Values after ≈ are worked out from the molar mass of the structure shown. Active and inactive are the calls of the source. The calls are words filed in the database; no cut-off is given here.

Assays:
[1] = Octanol/water partition coefficient log P of the compound; assay type: physicochemical
Method in brief: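 Calculated by Chemaxon as log n-octanol/water partition coefficient, not measured.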

[2] = system: Mycobacterium tuberculosis; test: Antibacterial activity against Mycobacterium tuberculosis H37Ra assessed as bacterial growth inhibition incubated for 7 days by broth microdilution method; assay type: functional; details: time 7 day
Method in brief: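 H37Ra-Lux luminescent broth microdilution. Cultures in 7H9/OADC/tyloxapol/glycerol at 1x10⁴ RLU/well. 2-fold nine-point dilution from final 100 µM, DMSO ≤0.5%, in triplicate, with bedaquiline reference. Incubated 7 days at 37 °C; luminescence read after n-decanal injection. MIC90 from variable-slope four-parameter nonlinear regression.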

[3] = Cytotoxicity against mouse RAW264.7 cells assessed as reduction of cell viability incubated for 72 hrs by Cell Titer-Glo assay; assay type: toxicity, cell-based
[4] = system: Mycobacterium tuberculosis; test: Bactericidal activity against Mycobacterium tuberculosis H37Ra assessed as bacterial growth inhibition incubated for 3 to 4 weeks by broth microdilution method; assay type: functional; details: time 3-4 weeks
Method in brief: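 MBC: same H37Ra-Lux microdilution setup as the MIC assay. At 14 days, 2 µL per condition spotted on 7H11 agar in triplicate, and wells at and one step above MIC fully plated. Colonies counted after 3–4 weeks at 37 °C. MBC is the lowest concentration giving >99% kill.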

[5] = system: Mycobacterium tuberculosis; test: Anti-mycobacterial activity against Mycobacterium tuberculosis H37Ra infected in mouse RAW264.7 cells at 0.5 to 2 times MIC measured after 24 hrs by time-kill kinetic assay; assay type: functional, organism-based
Method in brief: (§1)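 RAW 264.7 macrophages infected with H37Ra-Lux at MOI 10 for 4 h in DMEM with 5% iFBS. Extracellular bacteria were removed with 200 µg/ml amikacin for 1 h, and cells reseeded at 5x10⁴/well. […] Cells were PBS-washed, lysed in 0.1% Triton X-100, and luminescence read with n-decanal at 24, 48 and 72 h.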

[6] = system: Mycobacterium tuberculosis; test: Anti-mycobacterial activity against Mycobacterium tuberculosis H37Ra infected in mouse RAW264.7 cells at 0.5 to 2 times MIC measured after 72 hrs by time-kill kinetic assay; assay type: functional, organism-based; method in brief: as §1
[7] = system: Mycobacterium tuberculosis; test: Synergistic antibacterial activity against Mycobacterium tuberculosis H37Ra assessed as fractional inhibitory concentration index at 2 times MIC measured after 7 days in presence of clofazimine by checkerboard microdilution assay; assay type: functional; details: time 7 day
Method in brief: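 Checkerboard with H37Ra-Lux, in triplicate. Squaramide 2-fold dilutions from 2x MIC across columns; clofazimine 2-fold dilutions from 2x MIC down rows. Luminescence read at 7 days. FICI calculated as A/MIC A + B/MIC B.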

[8] = system: Mycobacterium tuberculosis; test: Antibacterial activity against wild type Mycobacterium tuberculosis H37Ra incubated for 7 days by resazurin staining based microtiter assay; assay type: functional; details: 168 h, time 7 day
Method in brief: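 Resazurin microtiter assay on H37Ra atpB K179N mutants and wild type, using exponential cultures diluted to OD 0.02. 3-fold serial dilution from 10 µM (0.002–10 µM), in triplicate. After 7 days, 0.02% resazurin added for 24 h, then fluorescence read (ex 530/em 590 nm). MIC taken from four-parameter variable-slope nonlinear regression.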

[9] = system: Mycobacterium tuberculosis; test: Antibacterial activity against Mycobacterium tuberculosis H37Rv assessed as bacterial growth inhibition by resazurin staining based broth micro-dilution assay; assay type: functional
[10] = Stability of compound; assay type: physicochemical
[11] = system: Mycobacterium tuberculosis; test: Anti-mycobacterial activity against Mycobacterium tuberculosis H37Ra infected in mouse RAW264.7 cells at 0.5 times MIC measured after 24 hrs by time-kill kinetic assay; assay type: functional, organism-based; method in brief: as §1
[12] = system: Mycobacterium tuberculosis; test: Anti-mycobacterial activity against Mycobacterium tuberculosis H37Ra.mScarlet+ infected in mouse RAW264.7 cells assessed as reduction in bacterial load at 4 uM incubated for 72 hrs by 488-I Phalloidin/DAPI staining based microscopic analysis relative to control; assay type: functional; set-up: scale not given: the % may be the effect or the level left
Method in brief: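 RAW 264.7 cells infected with H37Ra.mScarlet⁺, seeded on coverslips at 5x10⁵ cells/ml, and treated with compound at 0.5% final DMSO; infected cells with 0.5% DMSO as control. At 72 h cells were PBS-washed and fixed in 4% paraformaldehyde. Actin stained with phalloidin 488 (1:1000, 15 min) and nuclei with 1 µg/ml DAPI (5 min). Imaged by fluorescence microscopy at 63x.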

ATP synthase = test: Inhibition of Mycobacterium tuberculosis H37Rv ATP synthase by luminometer analysis; assay type: protein-complex assay
[13] = Selectivity index, ratio of MIC for antibacterial activity against Mycobacterium tuberculosis H37Rv to the IC50 for inhibition of Mycobacterium tuberculosis H37Rv ATP synthase; assay type: toxicity
[14] = Mycobacterium tuberculosis, H37Ra, 168 h, read-out: MIC
[15] = Mycobacterium tuberculosis, H37Ra, read-out: MBC

| Compound | logP [1] | MIC [2, 14] [µM] | CC50 at 72 h [3] [µM] | other results |
| --- | --- | --- | --- | --- |
| O=c1c(NCc2ccccn2)c(N2CCNCC2)c1=O | -0.21 | > 64 | > 64 | – |
| COc1ccc(-c2c(NCc3ccccn3)c(=O)c2=O)cc1 | 2.18 | 6.59 (≈ 1.94 µg/mL) | > 64 | MBC [4, 15]: 8 µM (≈ 2.35 µg/mL); Activity [5]: inactive; Activity [6]: inactive; fractional inhibitory concentration index (FICI) [7]: 0.63 |
| C#CCNc1c(NCc2ccccn2)c(=O)c1=O | 0.17 | > 64 | > 64 | – |
| O=c1c(NCc2ccccn2)c(-c2ccc(C3CCCCC3)cc2)c1=O | 4.45 | > 64 | > 64 | – |
| O=c1c(NCc2ccccn2)c(Nc2nc3ccc(Cl)cc3o2)c1=O | 2.22 | > 64 | > 64 | – |
| COc1nc2ccc(Br)cc2cc1[C@@H](c1ccccc1)[C@@](O)(CCN(C)C)c1cccc2ccccc12 [BEDAQUILINE] | – | 0.05 (≈ 0.0278 µg/mL) | – | MBC [4, 15]: 0.03 µM (≈ 0.0167 µg/mL); MIC [8]: 0.1 µM (≈ 0.0556 µg/mL) |
| O=c1c(NCc2ccccc2)c(NCc2ccccn2)c1=O | 1.67 | > 64 | > 64 | – |
| O=c1c(NCc2ccccn2)c(NC2CCCCCCC2)c1=O | 2.63 | > 64 | > 64 | – |
| O=c1c(NCCCBr)c(NCc2ccccn2)c1=O | 0.85 | > 64 | > 64 | – |
| O=c1c(NCc2ccccn2)c(N2CCC(c3ccccc3)CC2)c1=O | 2.6 | > 64 | 7.47 | – |
| COc1ccc(/C=C2/S/C(=N/N=C/c3ccccc3O)NC2=O)cc1 | – | – | – | MIC90 ([9]; Mycobacterium tuberculosis, H37Rv): 0.5 µg/mL (≈ 1.41 µM) |
| O=c1c(NCc2ccccn2)c(-c2ccc(N3CCNCC3)cc2)c1=O | 1.91 | 19.9 (≈ 6.93 µg/mL) | > 64 | MBC [4, 15]: 64 µM (≈ 22.3 µg/mL) |
| O=c1c(NCc2ccccn2)c(-c2ccc(N3CCSCC3)cc2)c1=O | 2.8 | 0.9 (≈ 0.329 µg/mL) | > 64 | MBC [4, 15]: 1.2 µM (≈ 0.439 µg/mL); Activity [6]: inactive; fractional inhibitory concentration index (FICI) [7]: 0.48; Stability [10]: Unstable |
| O=c1c(NCc2ccccn2)c(-c2ccc(F)cc2)c1=O | 2.48 | 14.9 (≈ 4.21 µg/mL) | > 64 | MBC [4, 15]: > 100 µM |
| O=c1c(NCc2ccccn2)c(Nc2nc3cc([N+](=O)[O-])ccc3o2)c1=O | 1.55 | > 64 | > 64 | – |
| O=c1c(NCc2ccccn2)c(N2CCOCC2)c1=O | 0.11 | > 64 | > 64 | – |

| Compound | logP [1] | MIC [2, 14] [µM] | CC50 at 72 h [3] [µM] | other results |
| --- | --- | --- | --- | --- |
| CCCCCCNc1c(NCc2ccccn2)c(=O)c1=O | 2.16 | > 64 | > 64 | – |
| O=c1c(NCc2ccccn2)c(NC2CCCCC2)c1=O | 1.74 | > 64 | > 64 | – |
| O=c1c(NCc2ccccn2)c(Nc2nc3ccc([N+](=O)[O-])cc3o2)c1=O | 1.55 | > 64 | > 64 | – |
| O=c1c(NCc2ccccn2)c(-c2ccc(N3CCCCC3)cc2)c1=O | 3.29 | 2.56 (≈ 0.889 µg/mL) | > 64 | MBC [4, 15]: 1.2 µM (≈ 0.417 µg/mL); Activity [6]: inactive; Activity [11]: Active; Activity [12]: 80%; fractional inhibitory concentration index (FICI) [7]: 0.29 |
| O=c1c(NCc2ccccn2)c(N2CCCCC2)c1=O | 1.18 | > 64 | > 64 | – |
| O=c1c(NCc2ccccn2)c(Nc2ccccc2)c1=O | 1.58 | 15.1 (≈ 4.23 µg/mL) | > 64 | – |
| O=c1c(NCc2ccccn2)c(-c2ccc(N3CCOCC3)cc2)c1=O | – | – | > 64 | MIC [9]: 0.5 µM (≈ 0.175 µg/mL); IC50 (ATP synthase): 30 nM; Selectivity Index [13]: > 1000; MIC [2]: 0.77 µM (≈ 0.269 µg/mL); MBC [4]: 0.4 µM (≈ 0.14 µg/mL); Activity [6]: inactive; fractional inhibitory concentration index (FICI) [7]: 0.37 |
| O=c1c(NCc2ccccn2)c(Nc2nc3ccccc3o2)c1=O | 1.61 | > 64 | > 64 | – |
| CC/C(=C(\c1ccccc1)c1ccc(OCCN(C)C)cc1)c1ccccc1 [TAMOXIFEN] | – | – | 5.03 | – |
| O=c1c(NCc2ccccn2)c(Nc2nc3cc(Cl)ccc3o2)c1=O | 2.22 | > 64 | > 64 | – |
| O=c1c(NCc2ccccn2)c(-c2ccc(C3CCNCC3)cc2)c1=O | 2.44 | > 64 | > 64 | – |
| O=c1c(NCc2ccccn2)c(N2CCN(c3ccccc3)CC2)c1=O | 2.06 | > 64 | 26.2 | – |
| CCCNc1c(NCc2ccccn2)c(=O)c1=O | 0.82 | > 64 | > 64 | – |
| Cc1ccc2nc(Nc3c(NCc4ccccn4)c(=O)c3=O)oc2c1 | 2.13 | > 64 | > 64 | – |
| Cc1ccc2oc(Nc3c(NCc4ccccn4)c(=O)c3=O)nc2c1 | 2.13 | > 64 | > 64 | – |
| O=c1c(NCc2ccccn2)c(Nc2cc(C3CC3)n[nH]2)c1=O | 0.89 | > 64 | > 64 | – |
